{"source": "ChEMBL document CHEMBL1151458", "about": "“Comparative analysis of the bactericidal activities of amphibian peptide analogues against multidrug-resistant nosocomial bacterial strains” (2008)", "key": {"Pseudomonas aeruginosa [1]": {"tested_on": "Pseudomonas aeruginosa", "assay": "Antimicrobial activity against Pseudomonas aeruginosa isolate 1 with AMP-CFZ-CIP-CTX-CXM-GEN-LVX-SXT-TET resistance phenotype at twofold bactericidal concentration after 10 to 30 mins by time kill assay", "type": "functional, organism-based", "how_it_was_run": "(§1)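 Time-kill in 10 mM sodium phosphate buffer, pH 7.4: 1 × 10^7 CFU/ml mid-log clinical isolate (10 μl) exposed at 37°C to peptide at the 1.5-h bactericidal concentration or twofold that, in 100 μl. Samples taken from 2 min onward, plated on tryptone soy agar, CFU counted after 24 h at 37°C. Killing taken as ≥3 log10 CFU/ml drop.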"}, "Pseudomonas aeruginosa [2]": {"tested_on": "Pseudomonas aeruginosa", "assay": "Bactericidal activity against Pseudomonas aeruginosa isolate 1 with AMP-CFZ-CIP-CTX-CXM-GEN-LVX-SXT-TET resistance phenotype assessed as concentration required for >= 3 log10 CFU/ml reduction in viable bacteria in sodium phosphate buffer at pH 7.4 after 1.5 hrs by liquid microdilution assay", "type": "functional", "how_it_was_run": "(§2)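 Clinical multidrug-resistant isolates grown to mid-log in tryptone soy broth and stored frozen. Exponential cells resuspended in 10 mM sodium phosphate buffer, pH 7.4, at 1 × 10^7 CFU/ml; 10 μl incubated with graded peptide concentrations in 100 μl at 37°C for 1.5 h. Plated on tryptone soy agar, CFU read after 24 h at 37°C. Peptide stocks in 20% ethanol.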"}, "Acinetobacter baumannii [3]": {"tested_on": "Acinetobacter baumannii", "assay": "Bactericidal activity against Acinetobacter baumannii isolate 3 with AMP-AMC-CFZ-CIP-IPM-SXT-TET-TOB resistance phenotype assessed as concentration required for >= 3 log10 CFU/ml reduction in viable bacteria in 20% heat-inactivated human serum after 1.5 hrs by liquid microdilution assay", "type": "functional", "how_it_was_run": "(§3)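 The buffer microdilution kill assay (1 × 10^7 CFU/ml mid-log cells, 10 μl in 100 μl, 37°C, 1.5 h, CFU on tryptone soy agar after 24 h) with serum added to 20% or 40% final. Serum was pooled from five healthy donors, clotted at room temperature, spun at 300 × g and heat-inactivated at 56°C for 30 min.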"}, "[4]": {"tested_on": "Stenotrophomonas maltophilia", "assay": "Bactericidal activity against Stenotrophomonas maltophilia isolate 1 with AMK-CIP-CTX-IPM-MEM-SAM-TZP resistance phenotype assessed as concentration required for >= 3 log10 CFU/ml reduction in viable bacteria in sodium phosphate buffer at pH 7.4 after 1.5 hrs by liquid microdilution assay", "type": "functional", "how_it_was_run": "as §2"}, "Acinetobacter baumannii [5]": {"tested_on": "Acinetobacter baumannii", "assay": "Bactericidal activity against Acinetobacter baumannii isolate 3 with AMP-AMC-CFZ-CIP-IPM-SXT-TET-TOB resistance phenotype assessed as concentration required for >= 3 log10 CFU/ml reduction in viable bacteria in sodium phosphate buffer at pH 7.4 after 1.5 hrs by liquid microdilution assay", "type": "functional", "how_it_was_run": "as §2"}, "[6]": {"tested_on": "Stenotrophomonas maltophilia", "assay": "Bactericidal activity against Stenotrophomonas maltophilia isolate 2 with AMK-CIP-CTX-IPM-MEM-SAM-TZP resistance phenotype assessed as concentration required for >= 3 log10 CFU/ml reduction in viable bacteria in 20% heat-inactivated human serum after 1.5 hrs by liquid microdilution assay", "type": "functional", "how_it_was_run": "as §3"}, "Enterococcus faecium": {"tested_on": "Enterococcus faecium", "assay": "Bactericidal activity against Enterococcus faecium isolate 3 with AMP-CIP-CTX-ERY-GEN-LVX-SXT-TEC-VAN resistance phenotype assessed as concentration required for >= 3 log10 CFU/ml reduction in viable bacteria in 20% heat-inactivated human serum after 1.5 hrs by liquid microdilution assay", "type": "functional", "how_it_was_run": "as §3"}, "Pseudomonas aeruginosa [7]": {"tested_on": "Pseudomonas aeruginosa", "assay": "Bactericidal activity against Pseudomonas aeruginosa isolate 3 with AMP-CFZ-CTX-CIP-GEN-IPM-LVX-SXT-TET-TOB resistance phenotype assessed as concentration required for >= 3 log10 CFU/ml reduction in viable bacteria in sodium phosphate buffer at pH 7.4 after 1.5 hrs by liquid microdilution assay", "type": "functional", "how_it_was_run": "as §2"}, "Pseudomonas aeruginosa [8]": {"tested_on": "Pseudomonas aeruginosa", "assay": "Bactericidal activity against Pseudomonas aeruginosa isolate 2 with AMP-CFZ-CIP-CTX-CXM-GEN-LVX-IPM-MEM-SXT-TET resistance phenotype assessed as concentration required for >= 3 log10 CFU/ml reduction in viable bacteria in sodium phosphate buffer at pH 7.4 after 1.5 hrs by liquid microdilution assay", "type": "functional", "how_it_was_run": "as §2"}, "Staphylococcus aureus": {"tested_on": "Staphylococcus aureus", "assay": "Antimicrobial activity against Staphylococcus aureus isolate 1 with AMC-AMP-CIP-ERY-GEN-OXA-RIF resistance phenotype at twofold the bactericidal concentration within 30 mins", "type": "functional, organism-based", "how_it_was_run": "as §1"}}, "note": "The source made the active and inactive calls. No cut-off for these calls is given here."}
{"substance": "H-GIFSKLAGKKLKNLLISG-NH2", "values": [{"measurement": "Activity", "setting": "Pseudomonas aeruginosa [1]", "result": "Active"}, {"measurement": "Activity", "setting": "Pseudomonas aeruginosa [2]", "result": 1, "unit": "µM"}, {"measurement": "Activity", "setting": "Acinetobacter baumannii [3]", "result": 16, "unit": "µM"}, {"measurement": "Activity", "setting": "[4]", "result": 0.5, "unit": "µM"}, {"measurement": "Activity", "setting": "Acinetobacter baumannii [5]", "result": 1, "unit": "µM"}, {"measurement": "Activity", "setting": "[6]", "result": 8, "unit": "µM"}, {"measurement": "Activity", "setting": "Enterococcus faecium", "result": 32, "unit": "µM"}, {"measurement": "Activity", "setting": "Pseudomonas aeruginosa [7]", "result": 0.5, "unit": "µM"}, {"measurement": "Activity", "setting": "Pseudomonas aeruginosa [8]", "result": 1, "unit": "µM"}, {"measurement": "Activity", "setting": "Staphylococcus aureus", "result": "inactive"}]}
